Screening data (PubChem)
This is a sample that favours compounds with a hit; in the whole collection about 1.9% have one here.
SUMO1 PPI mod – alters human SUMO1 binding to SIM partners; P63165; SUMO1 binding to a labelled peptide, TR-FRET, 1 h; inhibition, % at 20 µM; hit rate 0.33% among 360,000; in the data active = inhibition above about 37%
Target sequence (P63165 whole entry, looked up): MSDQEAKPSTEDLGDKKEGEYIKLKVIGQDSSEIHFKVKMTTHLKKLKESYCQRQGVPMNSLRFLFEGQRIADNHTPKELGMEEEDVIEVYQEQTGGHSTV
STEP block – inhibitors of human striatal-enriched phosphatase STEP; P54829; recombinant STEP, OMFP fluorogenic substrate, fluorescence; inhibition, % at 20 µM; hit rate 0.25% among 360,000;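 active = inhibition at 20 µM, scaled per plate between control wells, above about 37%, limit read from the data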;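 also: 0% = DMSO with enzyme and substrate and 100% = substrate only without enzyme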
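medium = Bis-Tris buffer pH 6.0, 2.5 mM DTT, 0.005% Tween 20 | test system = STEP (striatal-enriched tyrosine phosphatase) enzyme, cell-free | measure = normalized % inhibition | compound dosing = 20 µM, 1% DMSO | also added = 25 µM OMFP | schedule = reaction 20 min, ambient temperature | measured by = fluorescence read at 480 nm ex / 540 nm em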
LMPTP inh – blocks human LMPTP phosphatase. P24666. recombinant LMPTP-A, OMFP fluorogenic substrate, fluorescence intensity. inhibition, % at 20 µM. hit rate 0.22% among 360,000;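 active = compounds that cut the enzyme signal by at least half of the control window in the single-dose screen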;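 also: plate controls were DMSO wells with enzyme plus substrate for no effect and substrate without enzyme for full effect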
Target sequence (P24666 whole entry, looked up): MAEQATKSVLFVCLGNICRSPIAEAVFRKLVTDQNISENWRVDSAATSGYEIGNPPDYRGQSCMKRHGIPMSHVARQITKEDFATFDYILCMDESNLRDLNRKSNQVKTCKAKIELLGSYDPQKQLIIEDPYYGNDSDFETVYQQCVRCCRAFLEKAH
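Test system: LMPTP-A phosphatase enzyme. Amount: LMPTP-A at 0.625 nM final in the reaction. Reagent: OMFP substrate, 400 µM final. Times: 50 min at room temperature. Signal: endpoint fluorescence intensity from OMFP dephosphorylation. Read-out basis: % inhibition. Benchmarks: no-enzyme and uninhibited controls.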
SUMO HTRF inh – SUMOylation inhibition; P63279; HTRF SUMOylation assay, SAE1/SAE2 + UBC9, in vitro; inhibition, % at 35 µM; hit rate 0.36% among 290,000; in the data active = inhibition above about 50%, passing the limit was not always enough
Scp-1 inhibitor – blocks human Scp-1 phosphatase activity | Q9GZU7 | Recombinant Scp1, phosphopeptide, malachite green phosphate absorbance | inhibition, % at 20 µM | hit rate 0.88% among 340,000 | AID 493091;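 active = inhibition above about 50% at 20 µM, limit read from the data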;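 also: plate controls were DMSO wells with enzyme for no effect and wells lacking enzyme for full effect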
Target sequence (Q9GZU7 76-261 limits assumed): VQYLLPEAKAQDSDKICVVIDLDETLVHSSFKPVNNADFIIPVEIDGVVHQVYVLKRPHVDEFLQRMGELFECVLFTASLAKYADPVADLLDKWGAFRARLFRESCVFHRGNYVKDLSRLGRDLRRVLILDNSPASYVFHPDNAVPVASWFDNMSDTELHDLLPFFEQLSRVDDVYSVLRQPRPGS
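Incubation: 45 min enzyme reaction at room temperature / System: truncated SCP-1 phosphatase (76-261aa) / Reagent: Phospho 17-mer peptide substrate / Buffer or medium: Acidic Tris acetate buffer with magnesium and detergent / Signal: absorbance at 630 nm / Doses: one concentration, 20 µM, with 1.0% DMSO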
DNMT1 block – inhibitors of human DNMT1. hit rate 0.83% among 360,000. inhibition (reported as % activation of signal), % at 10 µM. DNMT1 molecular beacon, Hinp1I cleavage, fluorescence. P26358; in the data active = inhibition above about 50%
* hit, by the source's call; . = not tested or not shown.

SMILES	SUMO1 PPI mod	STEP block	LMPTP inh	SUMO HTRF inh	Scp-1 inhibitor	DNMT1 block
O=C(Nc1ccc(Br)cc1)c1ccc(N2C(=O)C3CC=C(Cl)CC3C2=O)cc1 (stereo not drawn)	2	2	1	53*	-15	23
CCN(CC(=O)Nc1ccc2c(c1)OCCO2)S(=O)(=O)c1ccc(F)cc1	4	-2	-1	-2	-5	-1
CCc1ccccc1NC(=O)c1ccc2nc(N3CCOCC3)sc2c1	-2	0	0	4	10	-1
COCCNC(=O)c1c(N)n(CCCn2ccnc2)c2nc3ccccc3nc12	37	0	-2	87*	-4	38
COCCn1c(N)c(C(=O)NCC2CCCO2)c2nc3ccccc3nc21 (stereo not drawn)	-2	1	1	91*	0	-18
CCOc1ccccc1C(=O)OCC(=O)Nc1cccc(S(=O)(=O)NC2=NCCCCC2)c1	-1	0	-1	.	-2	1
CSCCC(NS(=O)(=O)c1c(Cl)cccc1Cl)C(=O)O (stereo not drawn)	-4	4	-2	3	4	3
S=c1[nH]nc(-c2ccccc2Cl)n1/N=C/C=C/c1ccco1	3	0	3	51	15	24
S=C1Cc2ccccc2N1	77*	21	48	60*	-7	83*
CC(=O)Oc1ccc(C(=O)NC(C)CCc2ccccc2)cc1 (stereo not drawn)	1	-1	1	4	-4	2
Cc1nc(N)nc(N)c1-c1ccc(Cl)c(Cl)c1	-3	2	57*	.	-5	8
COc1ccc(CCNC(=O)CSc2nnc3c(n2)[nH]c2ccc(F)cc23)cc1OC	-17	-2	-2	9	-10	-3
OC[C@@H]1CN(Cc2ccc(-c3ccccc3)cc2)C[C@H](n2cnc3c(NCc4ccncc4)ncnc32)O1	1	2	2	.	.	-13
O=C(Nc1cccc(Cl)c1)c1cc(N=Nc2ccc([N+](=O)[O-])cc2Cl)ccc1O	100*	32	12	49	71*	-22
CC(=O)Nc1ccc(NC(=O)CSc2ccc(-c3ccc(-n4ccnc4)cc3)nn2)cc1	42*	2	8	.	-1	-3
CCCCN(C(=O)c1cc(S(=O)(=O)N2CCCCCC2)ccc1OC)c1ccccc1	60*	3	2	.	-7	-2
Clc1cccc(Cl)c1Cn1cnc(=NCc2ccco2)c2[nH]cnc21	2	4	84*	23	6	1
CSCCC(NC(=O)c1ccco1)C(=O)NC1CCCCCC1 (stereo not drawn)	1	-1	-1	.	-4	12
CC(=O)c1ccc(OC(=O)c2cc3ccccc3oc2=O)cc1	.	.	.	7	.	.
CNC1=C(N(C(C)=O)c2ccc(Br)cc2)C(=O)c2ccccc2C1=O	-21	3	3	82*	-7	24
CCOc1cc(/C=N/Nc2ccc(S(=O)(=O)Nc3ccccc3C(=O)O)cc2[N+](=O)[O-])cc(Cl)c1O	66*	3	24	.	.	-19
COc1cccc(N2CCN(C(=O)c3ccc(CSc4nc5ccncc5[nH]4)cc3)CC2)c1	-6	-1	52*	-2	-12	-1
CCOc1ccc(NS(=O)(=O)c2ccc(NS(=O)(=O)c3ccccc3)cc2)cc1	2	-2	2	-2	-6	3
O=C(O)c1ccc(-c2ccc(/C=c3/sc4nc5ccccc5n4c3=O)o2)cc1Cl	39*	90*	14	30	98*	106*
COc1ccc(C(=O)NC2CCCCC2)cc1OC1CCN(C(C)C)CC1	5	-2	0	2	-15	1
SMILES	SUMO1 PPI mod	STEP block	LMPTP inh	SUMO HTRF inh	Scp-1 inhibitor	DNMT1 block
Cn1ccsc1=NC(=O)c1ccc(S(C)(=O)=O)c([N+](=O)[O-])c1	-32	-5	1	7	-2	0
Cc1ccc(-c2nnn(CC(=O)N(Cc3cccs3)C(C(=O)NC3CCCC3)c3ccncc3)n2)cc1 (stereo not drawn)	45*	3	1	-32	13	-21
O=C(Cn1ccc2ccccc2c1=O)NCC(=O)N1CCN(c2ccccc2F)CC1	-5	-4	-1	-7	-8	0
CCc1ccc(N(CC(=O)NC(C)C)C(=O)CCC(=O)Nc2nccs2)cc1	1	-2	-1	10	9	0
CC(/C=C/c1ccco1)=N/NC(=O)c1ccc(C)nc1	-10	-1	-2	-10	-5	3
C=CCCC(=O)N1C[C@H]2CCN(C)[C@H]2C[C@H]1c1ccc(Br)cc1	-2	-1	4	.	.	1
CCCCCCCCCCCCCCCCCCNc1ccn(C2OC(COP(=O)(O)OCC3OC(n4cc(F)c(=O)[nH]c4=O)CC3O)C(O)C2O)c(=O)n1 (stereo not drawn)	20	1	3	.	21	80*
Cc1ccc(-n2nc3c(c2NC(=O)c2cccs2)CS(=O)(=O)C3)cc1C	-3	2	-1	-5	-1	-1
Cc1cc2[nH]c(=O)c(=O)[nH]c2cc1S(=O)(=O)Nc1cccc(F)c1	12	-3	-1	15	-5	1
CCOC(=O)C(CC(=O)O)=C(c1ccccc1)c1ccccc1	5	-2	-1	-12	-6	-1
Cc1oc2c(c(C)cc3oc(=O)c(CC(=O)N[C@H](C(=O)O)C(C)C)c(C)c32)c1C	2	2	-1	51*	-4	0
O=C(O)c1ccc(N/N=C/c2ccc(OC(=O)c3ccccc3Cl)cc2)cc1	-6	0	4	20	9	-1
COC(=O)[C@]1(C)N[C@H](CN(C)C(=O)Nc2ccc(C)cc2)[C@@H]2C(=O)N(C)C(=O)[C@@H]21	4	4	-2	.	4	5
NC(=S)N=Nc1c(O)cc(O)c2[nH]c(=O)ccc12	69*	39	14	.	85*	66*
CN1C(=O)c2cccc3c(S(=O)(=O)NCCc4ccccc4)ccc1c23	-25	-1	1	56*	-6	-2
O=C(O)CC(C(=O)O)N1C(=O)/C(=C/c2ccc(-c3nc4ccccc4s3)o2)SC1=S (stereo not drawn)	87*	63*	31	3	80*	107*
COc1ccccc1C(C(=O)c1ccccc1)c1ccc(O)cc1 (stereo not drawn)	1	.	1	.	.	.
COc1cc2c(C(=O)N3CCN(c4ccccc4F)CC3)cn(C)c(=O)c2cc1OC	4	1	2	11	-13	3
CCCC(=O)Nc1cc(=O)n(C)c(=O)n1C	3	3	0	8	-6	2
C[C@@H]1CN([C@@H](C)CO)C(=O)c2cccc(NS(C)(=O)=O)c2O[C@H]1CN(C)Cc1ccc(Oc2ccccc2)cc1	-1	-1	-1	.	2	-9
O=C(O)CCCN1C(=O)/C(=C\c2ccc(-c3nc4ccccc4s3)o2)SC1=S	56*	65*	22	40	75*	85*
CC(CN1C(C)CCCC1C)OC(=O)c1ccc(F)cc1 (stereo not drawn)	-3	-3	-3	13	-3	-1
